Legend:
[1] = Chemical stability in aqueous buffer containing 5% DMSO and 5% tween 80 at pH 7.4 assessed as compound recovery in anoxic conditions after 24 hrs by UPLC analysis; assay type: physicochemical; conditions: read-out: Stability
Procedure, shortened: (§1)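 Stability at 37 °C in aqueous buffer with 5% DMSO and 5% Tween 80 at pH 1.2, 6.8 or 7.4; percent recovery by HPLC/UPLC on BEH C18 column, water+0.1% TFA/acetonitrile gradient from 40% to 95% acetonitrile over 8 min, room temperature.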

[2] = Chemical stability in aqueous buffer containing 5% DMSO and 5% tween 80 at pH 1.2 assessed as compound recovery in anoxic conditions after 12 hrs by UPLC analysis; assay type: physicochemical; conditions: pH 1.2, 12 h; procedure, shortened: as §1
[3] = system: NCI-H460; assay: Antiproliferative activity against human NCI-H460 cells incubated for 24 hrs drug exposure measured after 48 hrs of recovery by sulforhodamine B assay; assay type: functional, cell-based
[4] = Chemical stability in aqueous buffer containing 5% DMSO and 5% tween 80 at pH 6.8 assessed as compound recovery in anoxic conditions after 24 hrs by UPLC analysis; assay type: physicochemical; conditions: read-out: Stability; procedure, shortened: as §1
[5] = Solubility in water; assay type: physicochemical; conditions: buffer
[6] = Chemical stability in aqueous buffer containing 5% DMSO and 5% tween 80 at pH 1.2 assessed as compound recovery in anoxic conditions after 3 hrs by UPLC analysis; assay type: physicochemical; conditions: read-out: Stability; procedure, shortened: as §1
[7] = system: A-431; assay: Antiproliferative activity against human A431 cells incubated for 24 hrs drug exposure measured after 48 hrs of recovery by sulforhodamine B assay; assay type: functional, cell-based
[8] = system: NCI-H460; assay: Antitumor activity against human NCI-H460 cells xenografted in nude CD1 mouse assessed as tumor volume inhibition at 18 mg/kg, iv administered qd 3 times per week for 2 weeks relative to control; assay type: functional; conditions: NCI-H460, 336 h, read-out: TGI
Procedure, shortened: (§2)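 CD1 nude mice given s.c. right-flank NCI-H460 (3 × 10⁶) or A431 (5 × 10⁶) cells from culture on day 0; eight mice per group. Dosing began day 3 at ~50 mm³ tumors; vehicle 10% DMSO, 9% HPBCD, 14.4% PEG1000 in water. Diameters taken biweekly by caliper; mice weighed daily, maximum BWL% reported; Mann–Whitney versus vehicle.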

[9] = system: A-431; assay: Antitumor activity against human A431 cells xenografted in nude CD1 mouse assessed as tumor volume inhibition at 10 mg/kg, iv administered qd 3 times per week for 2 weeks relative to control; assay type: functional; conditions: A-431, 336 h, read-out: TGI; procedure, shortened: as §2
[10] = system: Mus musculus; assay: Toxicity in nude CD1 mouse xenografted with human A431 cells assessed as body weight loss at 10 mg/kg, iv administered qd 3 times per week for 2 weeks; assay type: organism-based, A-431; design: dose 10 mg/kg, route intravenous; conditions: in vivo, 336 h; procedure, shortened: as §2
[11] = Chemical stability in aqueous buffer containing 5% DMSO and 5% tween 80 at pH 6.8 assessed as compound recovery in anoxic conditions after 6 hrs by UPLC analysis; assay type: physicochemical; conditions: read-out: Stability; procedure, shortened: as §1
[12] = Chemical stability in aqueous buffer containing 5% DMSO and 5% tween 80 at pH 7.4 assessed as compound recovery in anoxic conditions after 6 hrs by UPLC analysis; assay type: physicochemical; conditions: read-out: Stability; procedure, shortened: as §1
[13] = Toxicity in iv dosed nude CD1 mouse xenografted with human A431 cells assessed as mortality administered qd 3 times per week for 2 weeks; assay type: organism-based, A-431; conditions: in vivo
[14] = system: Mus musculus; assay: Toxicity in nude CD1 mouse xenografted with human NCI-H460 NSCLC cells assessed as body weight loss at 18 mg/kg, iv administered qd 3 times per week for 2 weeks; assay type: organism-based; design: dose 18 mg/kg, route intravenous; conditions: in vivo, 336 h; procedure, shortened: as §2
[15] = system: A-431; assay: Antitumor activity against human A431 cells xenografted in nude CD1 mouse assessed as tumor volume inhibition at 37 mg/kg, iv administered qd 3 times per week for 2 weeks relative to control; assay type: functional; conditions: A-431, 336 h, read-out: TGI; procedure, shortened: as §2
[16] = system: Mus musculus; assay: Toxicity in nude CD1 mouse xenografted with human A431 cells assessed as body weight loss at 37 mg/kg, iv administered qd 3 times per week for 2 weeks; assay type: organism-based, A-431; design: dose 37 mg/kg, route intravenous; conditions: in vivo, 336 h; procedure, shortened: as §2

Compound | remaining at 24 h [1] [%] | Stability [2] | IC50 [3] [nM] | remaining at 24 h [4] [%] | solubility [5] | remaining at 3 h [6] [%] | IC50 [7] [nM] | inhibition in vivo at 18 mg/kg [8] [%] | inhibition in vivo at 10 mg/kg [9] [%] | Activity [10] [%] | remaining at 6 h [11] [%] | remaining at 6 h [12] [%] | MTD at 336 h [13] [mg/kg] | Activity [14] [%] | inhibition in vivo at 37 mg/kg [15] [%] | Activity [16] [%]
O=C(O)/C=C/c1ccc(-c2ccc(OCCN3CCOCC3)c(C34CC5CC(CC(C5)C3)C4)c2)cc1 | > 99 | Stable | > 10000 | > 99 | Insoluble | > 99 |  |  |  |  |  |  |  |  |  | 
N#CCOc1ccc(-c2ccc(/C=C/C(=O)O)cc2)cc1C12CC3CC(CC(C3)C1)C2 | > 99 | Stable | 850 | > 99 | Insoluble | > 99 |  |  |  |  |  |  |  |  |  | 
COCCOCOc1ccc(-c2ccc(/C=C/C(=O)O)cc2)cc1C12CC3CC(CC(C3)C1)C2 |  | Stable | 4200 |  | Insoluble |  |  |  |  |  |  |  |  |  |  | 
O=C(O)/C=C/c1ccc(-c2ccc(OCN3C(=O)c4ccccc4C3=O)c(C34CC5CC(CC(C5)C3)C4)c2)cc1 | > 99 | Stable | 8400 | > 99 | Insoluble | > 99 |  |  |  |  |  |  |  |  |  | 
CCCOC(=O)OCOc1ccc(-c2ccc(/C=C/C(=O)O)cc2)cc1C12CC3CC(CC(C3)C1)C2 | > 99 | Stable | 320 | > 99 | Insoluble | > 99 |  |  |  |  |  |  |  |  |  | 
CC(=O)Oc1ccc(-c2ccc(/C=C/C(=O)O)cc2)cc1C12CC3CC(CC(C3)C1)C2 | > 99 | Stable | 260 | > 99 | Insoluble | > 99 | 530 |  |  |  |  |  |  |  |  | 
O=C(O)/C=C/c1ccc(-c2ccc(OC(=O)CCCN3CCOCC3)c(C34CC5CC(CC(C5)C3)C4)c2)cc1 | 88 | Stable | 220 | 90 | Insoluble | > 99 | 340 | 37 | 34 | 0 | 99 | 99 | 18 | 10 | 59 | 18
CN1CCN(CCCC(=O)Oc2ccc(-c3ccc(/C=C/C(=O)O)cc3)cc2C23CC4CC(CC(C4)C2)C3)CC1 | 64 | Stable | 240 | 85 | Insoluble | > 99 | 410 |  |  |  | 98 | 89 |  |  |  | 
CC(C)[C@H](N)C(=O)Oc1ccc(-c2ccc(/C=C/C(=O)O)cc2)cc1C12CC3CC(CC(C3)C1)C2.Cl | 12 | Stable | 510 | 39 | Insoluble | > 99 | 410 |  |  |  | 92 | 62 |  |  |  | 
O=C(O)/C=C/c1ccc(-c2ccc(OC(=O)COCCOCCOCC(=O)O)c(C34CC5CC(CC(C5)C3)C4)c2)cc1 | > 99 | Stable | 170 | > 99 | Insoluble | > 99 | 330 |  |  |  |  |  |  |  |  | 

Reference: ChEMBL document CHEMBL1955854, “New retinoid derivatives as back-ups of Adarotene” (Bioorg Med Chem, 2012)
